One test deals with Echinochloa crus-galli. Put plainly: Herbicidal activity against Echinochloa crus-galli (barnyard grass) assessed as reduction in plant growth measured 21 days after compound post-emergence spray application. Format: functional. The procedure, abridged: (§1)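 GR50 = rate giving 50% growth reduction, scored 21 days after postemergence spray. Application rates are expressed in kg/ha.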

In the next test the test system is Abutilon theophrasti. Put plainly: Herbicidal activity against Abutilon theophrasti (velvetleaf) assessed as reduction in plant growth measured 21 days after compound post-emergence spray application. Format: functional. The procedure, abridged:
as §1

Test [1] deals with T1, 4-hydroxyphenylpyruvate dioxygenase (Arabidopsis thaliana, UniProt P93836).
T1 sequence (P93836 whole entry): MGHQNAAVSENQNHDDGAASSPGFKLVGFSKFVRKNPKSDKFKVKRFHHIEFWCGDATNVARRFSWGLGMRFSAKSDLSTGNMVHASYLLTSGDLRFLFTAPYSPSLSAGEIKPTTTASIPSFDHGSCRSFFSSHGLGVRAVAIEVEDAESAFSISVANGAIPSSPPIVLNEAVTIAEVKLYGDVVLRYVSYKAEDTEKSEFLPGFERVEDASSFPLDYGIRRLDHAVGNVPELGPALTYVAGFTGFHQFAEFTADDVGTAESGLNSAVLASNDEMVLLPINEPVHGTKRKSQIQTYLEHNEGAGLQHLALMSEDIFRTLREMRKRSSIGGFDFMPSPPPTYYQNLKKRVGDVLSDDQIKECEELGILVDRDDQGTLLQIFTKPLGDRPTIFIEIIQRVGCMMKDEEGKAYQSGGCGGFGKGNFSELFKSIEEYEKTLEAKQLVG
The experiment in a line: Inhibition of Arabidopsis thaliana 4-hydroxyphenylpyruvate dioxygenase. The procedure, abridged:
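Recombinant Arabidopsis thaliana HPPD enzyme, assayed by a previously published method.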

The next test relates to Chenopodium album. The experiment in a line: Herbicidal activity against Chenopodium album assessed as reduction in plant growth measured 21 days after compound post-emergence spray application. Format: functional. The procedure, abridged:
as §1

The subject of the next test is Centaurea cyanus. The experiment in a line: Herbicidal activity against Centaurea cyanus assessed as reduction in plant growth measured 21 days after compound post-emergence spray application. Format: functional.
In a further test the test system is Setaria italica. Put plainly: Herbicidal activity against Setaria italica assessed as reduction in plant growth measured 21 days after compound post-emergence spray application. The format is functional.

This passage reports GR50 and IC50 results from ChEMBL document CHEMBL3046350, “Design, synthesis and herbicidal activity of new iron chelating motifs for HPPD-inhibitors” (Bioorg Med Chem, 2009).

A value given as a limit tells only on which side of the number the result lay.

One may read the IC50 as the concentration that gives 50% inhibition. Turning to `Cc1nc(C)n(O)c1C(=O)c1ccc(S(C)(=O)=O)c2ncccc12`, the GR50 in the test on Echinochloa crus-galli, in the test on Abutilon theophrasti and in the test on Chenopodium album was more than 1 kg/ha in each case. The IC50 in test [1] is more than 20 µM.

Turning to `CC(=O)/C(=N/O)C(=O)c1ccc(S(C)(=O)=O)c(C2=NOCC2)c1Cl`, the GR50 is given as 2.5 kg/ha with Echinochloa crus-galli, more than 3 kg/ha in the test with Centaurea cyanus and more than 3 kg/ha with Setaria italica. For the same molecule, half-maximal inhibition in test [1] (IC50) was put at 13 µM.

Turning to `Cc1nc(C)n(O)c1C(=O)c1ccc(S(C)(=O)=O)cc1Cl`, the GR50 in the test on Echinochloa crus-galli, with Abutilon theophrasti and in the test on Chenopodium album was more than 0.5 kg/ha throughout. In test [1], this molecule displayed an IC50 of more than 20 µM.

Consider `CSc1ccc(C(=O)/C(=N\O)C(C)=O)c(C)c1Cl`, for which the GR50 with Echinochloa crus-galli, with Centaurea cyanus and in the test on Setaria italica was more than 3 kg/ha in each case. The IC50 in test [1] was more than 20 µM.

On to `CCOc1c(S(=O)(=O)CC)ccc(C(=O)c2c(C)nc(-c3cccn3C)n2O)c1Cl`, for which the GR50 in the test on Echinochloa crus-galli, with Abutilon theophrasti and in the test with Chenopodium album was more than 3 kg/ha each time. The IC50 in test [1] was more than 20 µM.

Turning to `Cc1nc(C)n(O)c1C(=O)c1ccc(S(C)(=O)=O)c(C2=NOCC2)c1Cl`, the values for the GR50 in the test with Echinochloa crus-galli, in the test on Abutilon theophrasti and in the test with Chenopodium album were 2 kg/ha, more than 3 kg/ha and 0.3 kg/ha, respectively. For the same molecule, it took 0.036 µM to reach half-maximal inhibition in test [1] (IC50).

`CCOc1c(S(=O)(=O)CC)ccc(C(=O)c2c(C)nc(-c3ccccc3)n2O)c1Cl`: the GR50 with Echinochloa crus-galli, with Abutilon theophrasti and in the test with Chenopodium album was more than 0.5 kg/ha throughout. Also, in test [1], the IC50 was more than 20 µM.

With `CCOc1c(S(=O)(=O)CC)ccc(C(=O)c2c(C)nc(-c3ccc(Cl)cc3Cl)n2O)c1Cl`, the GR50 in the test with Echinochloa crus-galli, with Abutilon theophrasti and in the test with Chenopodium album was more than 0.5 kg/ha throughout. Moreover, in test [1], the IC50 is more than 20 µM.

Consider `CCOc1c(S(=O)(=O)CC)ccc(C(=O)c2c(C)nc(CC)n2O)c1Cl`, for which the GR50 was more than 0.5 kg/ha in the test on Echinochloa crus-galli, more than 0.5 kg/ha in the test with Abutilon theophrasti and 0.2 kg/ha in the test on Chenopodium album. In addition, half-maximal inhibition in test [1] (IC50) required 0.071 µM.

With `COc1c(S(C)(=O)=O)ccc(C(=O)c2c(C)nc(C)n2O)c1C`, the GR50 in the test on Echinochloa crus-galli is on record as more than 1 kg/ha; with Abutilon theophrasti it was 0.7 kg/ha; in the test with Chenopodium album, 0.06 kg/ha. In test [1], this molecule returned an IC50 of 18 µM.

For `CCOc1c(S(=O)(=O)CC)ccc(C(=O)c2c(C)nc(-c3cccs3)n2O)c1Cl`, the GR50 with Echinochloa crus-galli, in the test on Abutilon theophrasti and in the test on Chenopodium album was more than 3 kg/ha in each case. The molecule also yielded an IC50 in test [1] of more than 20 µM.

In the case of `CCOc1c(S(=O)(=O)CC)ccc(C(=O)c2c(C)[n+]([O-])c(C)n2O)c1Cl`, the GR50 in the test with Echinochloa crus-galli, with Abutilon theophrasti and with Chenopodium album was more than 3 kg/ha throughout. The IC50 in test [1] came out at 0.19 µM.

As for `CCOc1c(S(=O)(=O)CC)ccc(C(=O)/C(=N\O)C(C)=O)c1Cl`, the GR50 in the test with Echinochloa crus-galli, in the test with Centaurea cyanus and in the test on Setaria italica was more than 3 kg/ha in each case. The molecule also came in with an IC50 in test [1] of 20 µM.

For the molecule `CCOc1c(S(=O)(=O)CC)ccc(C(=O)c2c(C)nc(C(C)C)n2O)c1Cl`, the GR50 with Echinochloa crus-galli was more than 3 kg/ha; in the test with Abutilon theophrasti, more than 3 kg/ha; with Chenopodium album, 1.5 kg/ha. Besides, the IC50 in test [1] came to 0.043 µM.

With `CCOc1c(S(=O)(=O)CC)ccc(C(=O)c2c(C)nc(C)n2O)c1Cl`, the GR50 turned out to be 0.5 kg/ha in the test with Echinochloa crus-galli, 0.1 kg/ha in the test on Abutilon theophrasti and 0.05 kg/ha in the test with Chenopodium album. Further, the IC50 in test [1] was determined as 0.048 µM.

`Cc1cc(C)c(C(=O)c2c(C)nc(C)n2O)c(C)c1`: the GR50 in the test on Echinochloa crus-galli, in the test on Abutilon theophrasti and in the test on Chenopodium album was more than 3 kg/ha in each case. Further, in test [1], the IC50 is more than 20 µM.

As for `CSc1ccc(C(=O)c2c(C)nc(C)n2O)c(C)c1Cl`, the GR50 with Echinochloa crus-galli, in the test with Abutilon theophrasti and with Chenopodium album was more than 0.5 kg/ha each time. In test [1], this molecule registered an IC50 of more than 20 µM.

Consider `COc1c(S(C)(=O)=O)ccc(C(=O)/C(=N\O)C(C)=O)c1C`, for which the GR50 in the test on Echinochloa crus-galli, in the test on Centaurea cyanus and in the test on Setaria italica was more than 3 kg/ha throughout. This molecule also yielded an IC50 in test [1] of more than 20 µM.

Regarding `Cc1[nH]n(C)c(=O)c1C(=O)c1ccc(S(C)(=O)=O)c(C2=NOCC2)c1Cl`, the GR50 in the test with Echinochloa crus-galli, with Abutilon theophrasti and in the test with Chenopodium album was less than 0.01 kg/ha each time. This molecule also yielded an IC50 in test [1] of 0.19 µM.

Turning to `CCOc1c(S(=O)(=O)CC)ccc(C(=O)c2c(C)ncn2O)c1Cl`, the values for the GR50 in the test with Echinochloa crus-galli, with Abutilon theophrasti and with Chenopodium album were more than 0.5 kg/ha, more than 0.5 kg/ha and 0.4 kg/ha, respectively. The IC50 in test [1] worked out at 20 µM.
